Experimental data reported in ChEMBL document CHEMBL4219161, “New phenylaniline derivatives as modulators of amyloid protein precursor metabolism” (Bioorg Med Chem, 2018).

How the values were obtained:
Format in all cases: cell-based
[1] = Cytotoxicity against human SH-SY5Y cells after 72 hrs by MTT assay
How it was run: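 SH-SY5Y cells grown in DMEM with 10% heat-inactivated FBS, 2 mM L-glutamine, non-essential amino acids and penicillin/streptomycin at 37 °C, 5% CO2. Cells were exposed to compounds at 100, 50, 10, 5, 1, 0.5, 0.1 and 0.05 µM, in under 0.1% DMSO, for 72 h. Growth was read by colorimetric MTT; CC50 taken as the concentration causing 50% cell death.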

[2] = biological target: T1, Amyloid-beta precursor protein (Homo sapiens, UniProt P05067); test: Modulation of human wild-type APP695 expressed in SH-SY5Y cells assessed as inhibition of amyloid beta (1 to 40 residues) production measured after 24 hrs
T1 sequence (P05067 whole entry, the tested form may be a part): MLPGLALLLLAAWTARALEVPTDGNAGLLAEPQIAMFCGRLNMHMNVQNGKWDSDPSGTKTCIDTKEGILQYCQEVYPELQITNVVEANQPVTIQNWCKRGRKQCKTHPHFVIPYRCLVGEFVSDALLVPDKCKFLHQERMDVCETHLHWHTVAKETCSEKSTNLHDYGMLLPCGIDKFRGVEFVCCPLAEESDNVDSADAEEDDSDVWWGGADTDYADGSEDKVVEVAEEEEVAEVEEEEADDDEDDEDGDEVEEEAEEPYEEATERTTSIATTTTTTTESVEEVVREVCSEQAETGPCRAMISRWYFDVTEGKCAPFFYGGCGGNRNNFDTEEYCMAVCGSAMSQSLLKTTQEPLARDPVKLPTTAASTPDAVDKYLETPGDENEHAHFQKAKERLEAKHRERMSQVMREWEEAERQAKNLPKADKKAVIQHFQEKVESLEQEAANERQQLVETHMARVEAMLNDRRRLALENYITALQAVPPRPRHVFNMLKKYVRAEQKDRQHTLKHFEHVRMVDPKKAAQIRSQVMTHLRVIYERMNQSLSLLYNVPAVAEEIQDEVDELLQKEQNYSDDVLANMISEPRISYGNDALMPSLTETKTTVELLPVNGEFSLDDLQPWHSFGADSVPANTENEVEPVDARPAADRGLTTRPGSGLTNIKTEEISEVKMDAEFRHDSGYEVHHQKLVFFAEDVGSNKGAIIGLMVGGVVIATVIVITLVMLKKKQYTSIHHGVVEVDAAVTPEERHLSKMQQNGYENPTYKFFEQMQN
How it was run: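 SY5Y-APPwt cells (stable human APP695 clone) were exposed to compound for 24 h. Conditioned medium was spun at 200×g, frozen at −80 °C and assayed by ELISA for Aβ1-40 or Aβ1-42, with samples in duplicate and experiments in triplicate. Values were normalised to untreated control set to 100%. IC50 is the concentration lowering secreted Aβ to 50% of basal; mean of ≥3 independent experiments.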

[3] = biological target: T1, Amyloid-beta precursor protein; test: Modulation of human wild-type APP695 expressed in SH-SY5Y cells assessed as increase in CTFalpha level at 3 uM measured after 24 hrs by Western blot analysis relative to chloroquine
How it was run: (§1)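 SY5Y stably transfected with human APP695 (pcDNA3.1, G418-selected clone SY5Y-APPwt) was plated 24 h before treatment and exposed to compound for 24 h. Lysates were made in Laemmli buffer with protease inhibitors and sonicated. 20 µg protein/lane was run on 16% Tris-Tricine gel and blotted to PVDF. Blots were probed overnight at 4 °C with APP C-terminal (last 17 aa) rabbit antiserum 1:4000 and developed by chemiluminescence. Band area was quantified with H3 reprobe. Result is the fragment level ratio of compound to chloroquine, both at 3 µM; mean of ≥3 independent experiments.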

[4] = biological target: T1, Amyloid-beta precursor protein; test: Modulation of human wild-type APP695 expressed in SH-SY5Y cells assessed as increase in AICD level at 3 uM measured after 24 hrs by Western blot analysis relative to chloroquine; how it was run: as §1
[5] = biological target: T1, Amyloid-beta precursor protein; test: Modulation of human wild-type APP695 expressed in SH-SY5Y cells assessed as increase in CTFalpha level at 10 uM measured after 24 hrs by Western blot analysis relative to chloroquine
How it was run: (§2)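 Stable human APP695 SY5Y clone (SY5Y-APPwt) was treated with compound for 24 h and lysed in Laemmli buffer with protease inhibitors. 20 µg protein/lane was separated on 16% Tris-Tricine gel and transferred to PVDF. Blots were probed with rabbit antiserum against the APP C-terminal 17 residues (1:4000, overnight at 4 °C) and read by chemiluminescence with densitometric area-under-curve. H3 was used as reprobe.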

[6] = biological target: T1, Amyloid-beta precursor protein; test: Modulation of human wild-type APP695 expressed in SH-SY5Y cells assessed as increase in CTFalpha level at 10 uM measured after 24 hrs by Western blot analysis relative to amodiaquine; how it was run: as §2
[7] = biological target: T1, Amyloid-beta precursor protein; test: Modulation of human wild-type APP695 expressed in SH-SY5Y cells assessed as increase in CTFalpha level at 3 uM measured after 24 hrs by Western blot analysis relative to amodiaquine; how it was run: as §2
[8] = biological target: T1, Amyloid-beta precursor protein; test: Modulation of human wild-type APP695 expressed in SH-SY5Y cells assessed as increase in ACID level at 3 uM measured after 24 hrs by Western blot analysis relative to amodiaquine; how it was run: as §2
[9] = biological target: T1, Amyloid-beta precursor protein; test: Modulation of human wild-type APP695 expressed in SH-SY5Y cells assessed as increase in ACID level at 10 uM measured after 24 hrs by Western blot analysis relative to amodiaquine; how it was run: as §2

SMILES	IC50 [2] [µM]	fold change (FC) [3]	fold change (FC) [4]	fold change (FC) [5]	fold change (FC) [6]	fold change (FC) [7]	fold change (FC) [8]	fold change (FC) [9]	CC50 at 72 h [1] [µM]
CN1CCN(Cc2ccccc2-c2cc(C(=O)NCCN3CCCCC3)cc(C(=O)NCCN3CCCCC3)c2)CC1	> 10								> 100
c1ccc(-c2cc(CNCCN3CCCCC3)cc(CNCCN3CCCCC3)c2)c(CN2CCOCC2)c1	> 10								> 100
CN1CCN(Cc2ccccc2Nc2cc(CNCCN3CCCCC3)cc(CNCCN3CCCCC3)c2)CC1	> 10								> 100
O=C(NCCN1CCCCC1)c1cc(Nc2ccccc2CN2CCOCC2)cc(C(=O)NCCN2CCCCC2)c1	> 10								> 100
CN(C)Cc1ccccc1-c1cc(C(=O)NCCN2CCCCC2)cc(C(=O)NCCN2CCCCC2)c1	> 10								> 100
CCN(CC)Cc1cc(NCCN2CCCCC2)cc(Nc2ccnc3cc(Cl)ccc23)c1	10	0.5	0.4						15
CN(C)Cc1ccccc1Nc1cc(C(=O)NCCN2CCCCC2)cc(C(=O)NCCN2CCCCC2)c1	8.2	1	3						> 100
c1ccc(Nc2cc(CNCCN3CCCCC3)cc(CNCCN3CCCCC3)c2)c(CN2CCOCC2)c1	6.6	0.9	1.3						77
CN(C)Cc1ccccc1Nc1cc(CNCCN2CCCCC2)cc(CNCCN2CCCCC2)c1	> 10								> 100
CN1CCN(Cc2ccccc2-c2cc(CNCCN3CCCCC3)cc(CNCCN3CCCCC3)c2)CC1	> 10								> 100
c1ccc(-c2cc(CNCCN3CCCCC3)cc(CNCCN3CCCCC3)c2)c(CN2CCCCC2)c1	> 10								> 100
CCN(CC)CCCC(C)Nc1ccnc2cc(Cl)ccc12 (stereo not drawn) [CHLOROQUINE]	7	1	1						30
O=C(NCCN1CCCCC1)c1cc(C(=O)NCCN2CCCCC2)cc(-c2ccccc2CN2CCOCC2)c1	> 10								> 100
CN1CCN(Cc2ccccc2Nc2cc(C(=O)NCCN3CCCCC3)cc(C(=O)NCCN3CCCCC3)c2)CC1	> 10								> 100
CN(C)Cc1ccccc1-c1cc(CNCCN2CCCCC2)cc(CNCCN2CCCCC2)c1	> 10								> 100

The next compounds have a lower IC50 [2] than those just listed; values first:

IC50 [2] [µM]	fold change (FC) [3]	fold change (FC) [4]	fold change (FC) [5]	fold change (FC) [6]	fold change (FC) [7]	fold change (FC) [8]	fold change (FC) [9]	SMILES	CC50 at 72 h [1] [µM]
2.3	1.4	1.1						CN1CCN(c2cc(Nc3ccnc4cc(Cl)ccc34)cc(N3CCN(C)CC3)c2)CC1	> 15
1.7	2.1	3.4						CN(C)CCN(C)Cc1cc(NC(=O)CN2CCCCC2)cc(Nc2ccnc3cc(Cl)ccc23)c1	4
1.5	1.6	0.9						CCN(CC)Cc1cc(NC(=O)CN2CCCCC2)cc(Nc2ccnc3cc(Cl)ccc23)c1	4
4	0.5	0.4						CCN(CC)Cc1cc(Nc2ccnc3cc(Cl)ccc23)ccc1O [AMODIAQUINE]	10
5.1	0.5	0.6						Oc1c(CN2CCCC2)cc(Nc2ccnc3cc(Cl)ccc23)cc1CN1CCCC1	30
6.2	1.4	1.9						O=C(NCCN1CCCCC1)c1cc(C(=O)NCCN2CCCCC2)cc(-c2ccccc2CN2CCCCC2)c1	> 100
3.1	0.7	0.5						O=C(CN1CCCCC1)Nc1cc(CN2CCOCC2)cc(Nc2ccnc3cc(Cl)ccc23)c1	10
4.5	0.6	0.5						CCN(CC)Cc1cccc(Nc2ccnc3cc(Cl)ccc23)c1	12
4.1	2.8	2.3	3	3	5.6 to 5.75	3.2 to 10		O=C(NCCN1CCCCC1)c1cc(Nc2ccccc2CN2CCCCC2)cc(C(=O)NCCN2CCCCC2)c1	> 100
2	1.7	2.3						CN(C)CCNCc1cc(NC(=O)CN2CCCCC2)cc(Nc2ccnc3cc(Cl)ccc23)c1	15
4.6	2.6	4			5.6 to 5.75	3.2 to 10	10	c1ccc(Nc2cc(CNCCN3CCCCC3)cc(CNCCN3CCCCC3)c2)c(CN2CCCCC2)c1	> 100
2.5	1.2	1.2						Clc1ccc2c(Nc3cc(CN4CCOCC4)cc(NCCN4CCCCC4)c3)ccnc2c1	10
